Measurements of several laboratories.
Compare with care: the assays were run in different laboratories.
DCAF1: DDB1- and CUL4-associated factor 1 (DCAF1, Homo sapiens, UniProt Q9Y4B6)
4-aminobutyrate aminotransferase, mitochondrial: 4-aminobutyrate aminotransferase, mitochondrial (Homo sapiens, UniProt P80404)
P2RX7: P2X purinoceptor 7 (P2RX7, Homo sapiens, UniProt Q99572)

Structure (SMILES)	target	test	conditions	measurement	result
Cc1cc(NC(=O)c2cccc(NC(=O)/C=C/CN(C)C)c2)ccc1Nc1nccc(-c2cccnc2)n1	Interleukin-1 receptor-associated kinase 1 (IRAK1, Homo sapiens, UniProt P51617)	binding, competition with immobilised ligand	1 µM	remaining binding	11%
C[C@@H]1CN(c2ccc(-c3cc(C(=O)NCCOCCOCCOCCOCCOCCOCCNC(=O)/C=C/c4[nH]cc(C(=O)N[C@@H](CC(N)=O)c5ccc(F)c(Cl)c5)c4-c4ccc(Cl)cc4F)ccc3F)cc2NC(=O)c2ccc(F)cc2C(F)(F)F)C[C@H](C)N1C	DCAF1	thermal stability, DSF	5.5 µM	ΔTm	5.3 °C
N[C@H]1CC(C(=O)O)=CC(F)(F)C1	4-aminobutyrate aminotransferase, mitochondrial	enzyme activity, inhibitor	–	kinact/KI	2 M⁻¹ s⁻¹
COc1cc(-c2cncc3c2CN(C)Cc2cc(N4CCNCC4)ccc2-3)cc(OC)c1OC	Hepatocyte growth factor receptor (MET, Homo sapiens, UniProt P08581, Y1230H)	enzyme activity, inhibitor	1 µM	remaining activity	86%
COc1ccccc1C(=O)/C=C/c1cn(Cc2cn(-c3ccnc4cc(Cl)ccc34)nn2)c2ccccc12	Calcium-dependent protein kinase 1 (CDPK1, Plasmodium falciparum, UniProt P62344)	enzyme activity, inhibitor, ADP detection	5 µM	inhibition	88.3%
Cc1cc([C@@H](C)Nc2ccccc2C(=O)O)c2nc(N3CCC(F)(F)CC3)c(C#N)c(=O)n2c1	Hepatocyte growth factor receptor (MET, Homo sapiens, UniProt P08581)	binding, competition with immobilised ligand	1 µM	remaining binding	100%
C=CC(=O)N1CCC(COCC(=O)N2CCN(c3nc(-c4cnc(N)nc4C(F)F)nc(N4CCOC[C@@H]4C)n3)CC2)CC1	Ribosomal protein S6 kinase alpha-4, N-terminal kinase domain (RPS6KA4, Homo sapiens, UniProt O75676)	binding, competition with immobilised ligand	1 µM	remaining binding	93%
CNc1ncc2c(/C=C/C(=O)N3CCC(OC)CC3)nn(Cc3cccc(C(F)(F)F)c3)c2n1	Mitogen-activated protein kinase kinase kinase 11 (MAP3K11, Homo sapiens, UniProt Q16584)	enzyme activity, inhibitor, radiometric	1 µM	remaining activity	97%
O=C(c1ccc(I)cc1)N1CCC(n2cncc2-c2ccc(OS(=O)(=O)c3cccc4cnccc34)cc2)CC1	P2RX7	ligand displacement, radioligand	1 µM, cell membranes	inhibition	> 70%
N[C@H]1C=C(C(=O)O)CC(F)(F)C1	4-aminobutyrate aminotransferase, mitochondrial	enzyme activity, inhibitor	–	kinact/KI	2.83 M⁻¹ s⁻¹
Cc1nn(CCc2ccccc2)c2ncc(C(=O)NCc3cccnc3)c(Cl)c12	Prolyl endopeptidase (PREP, Homo sapiens, UniProt P48147)	enzyme activity, inhibitor, fluorescence	–	kinact	0.000233 s⁻¹
O=C(c1ccc(Br)cc1)N1CCC(n2cncc2-c2ccc(OS(=O)(=O)c3cccc4cnccc34)cc2)CC1	P2RX7	ligand displacement, radioligand	1 µM, cell membranes	inhibition	> 70%
C[C@@H]1CN(c2ccc(-c3cc(C(=O)NCCOCCOCCOCCOCCNC(=O)Cn4cc(-c5[nH]cc(C(=O)N[C@@H](CC(N)=O)c6ccc(F)c(Cl)c6)c5-c5ccc(Cl)cc5F)cn4)ccc3F)cc2NC(=O)c2c[nH]c(=O)cc2C(F)(F)F)C[C@H](C)N1C	DCAF1	thermal stability, DSF	5.5 µM	ΔTm	8 °C
